This passage reports Growth inhibition results from ChEMBL document CHEMBL1134962, “Facilely accessible multidrug resistance modulator derived from sucrose” (2002).

Each structure is given as a SMILES string.

Common to all, as to assay type: functional, Homo sapiens
Test [1] concerns KB 3-1. Nature of the test: Cytotoxicity against KB-3-1 cells was determined when administered at 1 ug/mL. Put shortly: (§1)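 Parental KB-3-1 cells grown in RPMI 1640 with glutamine, kanamycin and 10% newborn calf serum. 10,000 cells per well were preincubated 24 h at 37 °C in 5% CO2. The test sample was then added alone and incubated 48 h. MTT was added for 3 h, and the formazan was extracted with DMSO before the colorimetric read.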

Test [2] has as its system KB. Description: Percentage inhibition of growth against KB-C2 cells in the presence of colchicine(0.1 ug/mL) was determined when administered at 1 ug/mL. A digest of the protocol: (§2)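 Multidrug-resistant KB-C2 cells were selected from KB-3-1 and kept in colchicine-containing RPMI 1640 with glutamine, kanamycin and 10% newborn calf serum. 10,000 cells per well were preincubated 24 h at 37 °C in 5% CO2. Colchicine plus the test sample were added together and incubated 48 h. Growth was read by MTT (3 h), with the formazan extracted in DMSO.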

The subject of test [3] is KB 3-1. Nature of the test: Cytotoxicity against KB-3-1 cells was determined when administered at 3 ug/mL. Put shortly: as §1
Test [4] has as its system KB 3-1. Description: Cytotoxicity against KB-3-1 cells was determined when administered at 10 ug/mL. Put shortly: as §1
Test [5] relates to KB. Description: Percentage inhibition of growth against KB-C2 cells in the presence of colchicine(0.1 ug/mL) was determined when administered at 3 ug/mL. Put shortly: as §2
The test system of test [6] is KB. Nature of the test: Percentage inhibition of growth against KB-C2 cells in the presence of colchicine(0.1 ug/mL) was determined when administered at 10 ug/mL. A digest of the protocol: as §2
Test [7] has as its system KB. Nature of the test: Percentage inhibition of growth against KB-C2 cells in the presence of colchicine (0.1 ug/mL) was determined when administered at 3 ug/mL. A digest of the protocol: as §2

Take `CC(C)CC(=O)OC[C@H]1O[C@@](COC(=O)CC(C)C)(O[C@H]2O[C@H](COC(=O)CC(C)C)[C@@H](OC(=O)CC(C)C)C(OC(=O)CC(C)C)[C@H]2OC(=O)CC(C)C)[C@@H](OC(=O)CC(C)C)[C@@H]1OC(=O)CC(C)C` (stereo partly specified): the Growth inhibition with KB 3-1 [1] stood at 10%; with KB [2] it was 4%; in the test on KB 3-1 [3] it was 15%; in the test with KB 3-1 [4], 25%; with KB [5] it was 12%; with KB [6], 24%.
On to `CC(C)CC(=O)O[C@@H]1[C@@H](OC(=O)CC(C)C)[C@@H](O[C@]2(CO)O[C@H](CO)[C@@H](OC(=O)CC(C)C)[C@@H]2OC(=O)CC(C)C)O[C@H](CO)[C@H]1OC(=O)CC(C)C`, for which the Growth inhibition in the test on KB 3-1 [1] stood at 9%; in the test on KB [7], 92%; with KB [2], 65%; with KB 3-1 [3] it was 8%; with KB 3-1 [4], 98%; in the test on KB [6], 97%.
For the molecule `CC(C)CC(=O)OC[C@H]1O[C@H](O[C@]2(COC(=O)CC(C)C)O[C@H](COC(=O)CC(C)C)[C@@H](OC(=O)CC(C)C)[C@@H]2OC(=O)CC(C)C)[C@H](OC(=O)CC(C)C)[C@@H](O)[C@@H]1O`, the Growth inhibition in the test on KB 3-1 [1] worked out at 18%; in the test on KB [2], 23%; with KB 3-1 [3], 16%; in the test with KB 3-1 [4], 93%; with KB [5], 60%; with KB [6] it was 92%.
Turning to `CC(C)CC(=O)OC[C@H]1O[C@@](COC(=O)CC(C)C)(O[C@H]2O[C@H](CO)[C@@H](OC(=O)CC(C)C)[C@H](O)[C@H]2OC(=O)CC(C)C)[C@@H](OC(=O)CC(C)C)[C@@H]1OC(=O)CC(C)C`, the Growth inhibition in the test with KB 3-1 [1] is on record as 2%; with KB [2], 39%; in the test on KB 3-1 [3], 10%; with KB 3-1 [4] it was 40%; in the test on KB [5], 79%; in the test with KB [6], 88%.
For `CC(C)CC(=O)OC[C@H]1O[C@@](COC(=O)CC(C)C)(O[C@H]2O[C@H](CO)[C@@H](O)[C@H](O)[C@H]2OC(=O)CC(C)C)[C@@H](OC(=O)CC(C)C)[C@@H]1OC(=O)CC(C)C`, the Growth inhibition in the test on KB 3-1 [1] is on record as 10%; in the test on KB [2], 40%; with KB 3-1 [3] it was 21%; with KB 3-1 [4], 92%; in the test with KB [5], 76%; in the test with KB [6], 93%.
As for `CC(C)CC(=O)OC[C@H]1O[C@@](COC(=O)CC(C)C)(O[C@H]2O[C@H](CO)[C@@H](O)[C@H](OC(=O)CC(C)C)[C@H]2OC(=O)CC(C)C)[C@@H](OC(=O)CC(C)C)[C@@H]1OC(=O)CC(C)C`, the Growth inhibition is recorded as 6% in the test with KB 3-1 [1]; 18% in the test on KB [2]; 16% in the test on KB 3-1 [3]; 66% in the test on KB 3-1 [4]; 53% with KB [5]; 94% in the test on KB [6].
